Converted amounts (≈) assume the structure as drawn.

In one experiment the test system is Bacillus subtilis. In words: Antibacterial activity against Bacillus subtilis by NCCLS broth microdilution method. The class given is functional. The conditions noted are these: Bacillus subtilis; read-out: MIC90. In general terms: In broth dilution the organism is exposed to a series of concentrations in liquid medium.
For the compound `CC12CCCC(/C1=N\O)C(c1cccc(F)c1)NC2c1cccc(F)c1` (configuration not stated), the MIC90 turned out to be 128 µg/mL (≈ 359 µM).

As to `CO/N=C1\C2CCCC1(C)C(c1ccc(Cl)cc1)NC2c1ccc(Cl)cc1` (configuration not stated), the MIC90 was found to be 64 µg/mL (≈ 159 µM).

For `CO/N=C1\C2CCCC1(C)C(c1ccccc1)NC2c1ccccc1` (configuration not stated), the MIC90 was > 128 µg/mL.

For `COc1ccccc1C1NC(c2ccccc2OC)C2(C)CCCC1/C2=N\O` (configuration not stated), the MIC90 is 64 µg/mL (≈ 168 µM).

`CO/N=C1\C2CCCC1(C)C(c1ccc(OC)cc1)NC2c1ccc(OC)cc1` (configuration not stated): the MIC90 turned out to be 64 µg/mL (≈ 162 µM).

`CON=C1C2CC(C)CC1C(c1ccccc1F)NC2c1ccccc1F` (stereo in doubt; 55a): the MIC90 came out at 4 µg/mL (≈ 10.8 µM).

In the next experiment the test system is Staphylococcus aureus. Briefly: Antibacterial activity against Staphylococcus aureus by NCCLS broth microdilution method.
Settings: not given
The class given is functional.
For the compound `CON=C1C2CC(C)CC1C(c1ccccc1F)NC2c1ccccc1F` (stereo in doubt; 55a), the MIC90 was found to be 2 µg/mL (≈ 5.4 µM).

Staying with this experiment, now noted: Staphylococcus aureus; read-out: MIC90.
As for `CC12CCCC(/C1=N\O)C(c1cccc(F)c1)NC2c1cccc(F)c1` (configuration not stated), the MIC90 was found to be 64 µg/mL (≈ 180 µM).

`CO/N=C1\C2CCCC1(C)C(c1ccc(Cl)cc1)NC2c1ccc(Cl)cc1` (configuration not stated): the MIC90 came to 32 µg/mL (≈ 79.3 µM).

In the case of `CO/N=C1\C2CCCC1(C)C(c1ccccc1)NC2c1ccccc1` (configuration not stated), the MIC90 was determined as 64 µg/mL (≈ 191 µM).

As to `COc1ccccc1C1NC(c2ccccc2OC)C2(C)CCCC1/C2=N\O` (configuration not stated), the MIC90 came out at 64 µg/mL (≈ 168 µM).

For `CO/N=C1\C2CCCC1(C)C(c1ccc(OC)cc1)NC2c1ccc(OC)cc1` (configuration not stated), the MIC90 turned out to be 16 µg/mL (≈ 40.6 µM).

A further experiment deals with Klebsiella pneumoniae. Briefly: Antibacterial activity against Klebsiella pneumoniae by NCCLS broth microdilution method. The format is functional.
Settings: not given
Take `CON=C1C2CC(C)CC1C(c1ccccc1F)NC2c1ccccc1F` (stereo in doubt; 55a): the MIC90 stood at 2 µg/mL (≈ 5.4 µM).

The same experiment, now with this note: Klebsiella pneumoniae; read-out: MIC90.
Consider `CC12CCCC(/C1=N\O)C(c1cccc(F)c1)NC2c1cccc(F)c1` (configuration not stated), for which the MIC90 is 32 µg/mL (≈ 89.8 µM).

For `CO/N=C1\C2CCCC1(C)C(c1ccc(Cl)cc1)NC2c1ccc(Cl)cc1` (configuration not stated), the MIC90 stood at 16 µg/mL (≈ 39.7 µM).

With `CO/N=C1\C2CCCC1(C)C(c1ccccc1)NC2c1ccccc1` (configuration not stated), the MIC90 came to 128 µg/mL (≈ 383 µM).

For `COc1ccccc1C1NC(c2ccccc2OC)C2(C)CCCC1/C2=N\O` (configuration not stated), the MIC90 was 128 µg/mL (≈ 336 µM).

Regarding `CO/N=C1\C2CCCC1(C)C(c1ccc(OC)cc1)NC2c1ccc(OC)cc1` (configuration not stated), the MIC90 came to 64 µg/mL (≈ 162 µM).

In a further experiment the test system is Pseudomonas aeruginosa. Briefly: Antibacterial activity against Pseudomonas aeruginosa by NCCLS broth microdilution method. The format is functional.
Settings: not given
Take `CON=C1C2CC(C)CC1C(c1ccccc1F)NC2c1ccccc1F` (stereo in doubt; 55a): the MIC90 came out at 8 µg/mL (≈ 21.6 µM).

The same experiment, now with this note: Pseudomonas aeruginosa; read-out: MIC90.
With `CC12CCCC(/C1=N\O)C(c1cccc(F)c1)NC2c1cccc(F)c1` (configuration not stated), the MIC90 stood at 128 µg/mL (≈ 359 µM).

Consider `CO/N=C1\C2CCCC1(C)C(c1ccc(Cl)cc1)NC2c1ccc(Cl)cc1` (configuration not stated), for which the MIC90 came to 64 µg/mL (≈ 159 µM).

Take `CO/N=C1\C2CCCC1(C)C(c1ccccc1)NC2c1ccccc1` (configuration not stated): the MIC90 is > 128 µg/mL.

`COc1ccccc1C1NC(c2ccccc2OC)C2(C)CCCC1/C2=N\O` (configuration not stated): the MIC90 was 128 µg/mL (≈ 336 µM).

As for `CO/N=C1\C2CCCC1(C)C(c1ccc(OC)cc1)NC2c1ccc(OC)cc1` (configuration not stated), the MIC90 was determined as 128 µg/mL (≈ 324 µM).

Another experiment has as its system Candida albicans. In words: Antifungal activity against Candida albicans by NCCLS broth microdilution method. The class given is functional.
Settings: not given
In outline:
(§1)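 MIC90 was taken as the lowest concentration that inhibited 90% of pathogen growth after incubation, reported in μg/mL. Broth dilution followed the NCCLS reference standards: M27-A for yeasts and the proposed standard for conidium-forming filamentous fungi. Fluconazole was the reference drug.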
In turn, `CON=C1C2CC(C)CC1C(c1ccccc1F)NC2c1ccccc1F` (stereo in doubt; 55a) had an MIC90 of 8 µg/mL (≈ 21.6 µM).

The same experiment, now with this note: Candida albicans; read-out: MIC90.
On to `CC12CCCC(/C1=N\O)C(c1cccc(F)c1)NC2c1cccc(F)c1` (configuration not stated), for which the MIC90 came to 32 µg/mL (≈ 89.8 µM).

For the compound `CO/N=C1\C2CCCC1(C)C(c1ccc(Cl)cc1)NC2c1ccc(Cl)cc1` (configuration not stated), the MIC90 came to 16 µg/mL (≈ 39.7 µM).

For the compound `CO/N=C1\C2CCCC1(C)C(c1ccccc1)NC2c1ccccc1` (configuration not stated), the MIC90 stood at 128 µg/mL (≈ 383 µM).

Turning to `COc1ccccc1C1NC(c2ccccc2OC)C2(C)CCCC1/C2=N\O` (configuration not stated), the MIC90 was > 128 µg/mL.

As to `CO/N=C1\C2CCCC1(C)C(c1ccc(OC)cc1)NC2c1ccc(OC)cc1` (configuration not stated), the MIC90 is 64 µg/mL (≈ 162 µM).

Regarding `OC(Cn1cncn1)(Cn1cncn1)c1ccc(F)cc1F` [FLUCONAZOLE], the MIC90 is 1 µg/mL (≈ 3.27 µM).

The test system of another experiment is Candida parapsilosis. Briefly: Antifungal activity against Candida parapsilosis by NCCLS broth microdilution method. The format is functional.
Settings: not given
The essentials:
as §1
`CON=C1C2CC(C)CC1C(c1ccccc1F)NC2c1ccccc1F` (stereo in doubt; 55a) came in with an MIC90 of 32 µg/mL (≈ 86.4 µM).

The experiment is the same for the next values; noted with them: Lodderomyces parapsilosis; read-out: MIC90.
In the case of `CC12CCCC(/C1=N\O)C(c1cccc(F)c1)NC2c1cccc(F)c1` (configuration not stated), the MIC90 is 64 µg/mL (≈ 180 µM).

Turning to `CO/N=C1\C2CCCC1(C)C(c1ccc(Cl)cc1)NC2c1ccc(Cl)cc1` (configuration not stated), the MIC90 was determined as 16 µg/mL (≈ 39.7 µM).

As for `CO/N=C1\C2CCCC1(C)C(c1ccccc1)NC2c1ccccc1` (configuration not stated), the MIC90 is > 128 µg/mL.

Take `COc1ccccc1C1NC(c2ccccc2OC)C2(C)CCCC1/C2=N\O` (configuration not stated): the MIC90 was found to be 128 µg/mL (≈ 336 µM).

Take `CO/N=C1\C2CCCC1(C)C(c1ccc(OC)cc1)NC2c1ccc(OC)cc1` (configuration not stated): the MIC90 is 128 µg/mL (≈ 324 µM).

On to `OC(Cn1cncn1)(Cn1cncn1)c1ccc(F)cc1F` [FLUCONAZOLE], for which the MIC90 was 2 µg/mL (≈ 6.53 µM).

In the next experiment the test system is Aspergillus niger. Briefly: Antifungal activity against Aspergillus niger by NCCLS broth microdilution method. The format is functional.
Settings: not given
The essentials:
as §1
Consider `CON=C1C2CC(C)CC1C(c1ccccc1F)NC2c1ccccc1F` (stereo in doubt; 55a), for which the MIC90 was found to be 16 µg/mL (≈ 43.2 µM).

Staying with this experiment, now noted: Aspergillus niger; read-out: MIC90.
Take `CC12CCCC(/C1=N\O)C(c1cccc(F)c1)NC2c1cccc(F)c1` (configuration not stated): the MIC90 is 128 µg/mL (≈ 359 µM).

Regarding `CO/N=C1\C2CCCC1(C)C(c1ccc(Cl)cc1)NC2c1ccc(Cl)cc1` (configuration not stated), the MIC90 was 8 µg/mL (≈ 19.8 µM).

In the case of `CO/N=C1\C2CCCC1(C)C(c1ccccc1)NC2c1ccccc1` (configuration not stated), the MIC90 was > 128 µg/mL.

On to `COc1ccccc1C1NC(c2ccccc2OC)C2(C)CCCC1/C2=N\O` (configuration not stated), for which the MIC90 was found to be 128 µg/mL (≈ 336 µM).

Regarding `CO/N=C1\C2CCCC1(C)C(c1ccc(OC)cc1)NC2c1ccc(OC)cc1` (configuration not stated), the MIC90 was determined as 128 µg/mL (≈ 324 µM).

For `OC(Cn1cncn1)(Cn1cncn1)c1ccc(F)cc1F` [FLUCONAZOLE], the MIC90 is 4 µg/mL (≈ 13.1 µM).

The next experiment concerns Cryptococcus neoformans. In words: Antifungal activity against Cryptococcus neoformans by NCCLS broth microdilution method.
Settings: not given
The class given is functional. In outline: as §1
Turning to `CON=C1C2CC(C)CC1C(c1ccccc1F)NC2c1ccccc1F` (stereo in doubt; 55a), the MIC90 was determined as 16 µg/mL (≈ 43.2 µM).

Staying with this experiment, now noted: Cryptococcus neoformans; read-out: MIC90.
In the case of `CC12CCCC(/C1=N\O)C(c1cccc(F)c1)NC2c1cccc(F)c1` (configuration not stated), the MIC90 is > 128 µg/mL.

Turning to `CO/N=C1\C2CCCC1(C)C(c1ccc(Cl)cc1)NC2c1ccc(Cl)cc1` (configuration not stated), the MIC90 was 8 µg/mL (≈ 19.8 µM).

For `CO/N=C1\C2CCCC1(C)C(c1ccccc1)NC2c1ccccc1` (configuration not stated), the MIC90 was > 128 µg/mL.

Regarding `COc1ccccc1C1NC(c2ccccc2OC)C2(C)CCCC1/C2=N\O` (configuration not stated), the MIC90 is 64 µg/mL (≈ 168 µM).

On to `CO/N=C1\C2CCCC1(C)C(c1ccc(OC)cc1)NC2c1ccc(OC)cc1` (configuration not stated), for which the MIC90 is > 128 µg/mL.

For `OC(Cn1cncn1)(Cn1cncn1)c1ccc(F)cc1F` [FLUCONAZOLE], the MIC90 worked out at 2 µg/mL (≈ 6.53 µM).

One may read the MIC90 as an inhibitory concentration at the 90% level, which refers to growth in some studies and to a panel of isolates in others.
